Source: PubChem BioAssay (Broad Institute)
An excerpt weighted towards active compounds, which were near 2.1% of everything screened.
FN deposit inh – fibronectin deposition inhibition. 350,000 tested, 0.086% active. inhibition, % at 12.6 µM. AH1F fibroblasts, Alexa488-fibronectin deposition fluorescence, overnight;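 active means mean inhibition across replicates of 30% or more, regardless of how many single replicates reach that level; inconclusive means mean under 30% yet at least half of replicates reach 30%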;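 further: positive control wells lacked labelled fibronectin entirely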
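Assay system: AH1F fibroblasts assembling fluorescent fibronectin matrix; Amount: 10000 AH1F cells per well; Buffer or medium: DMEM, 2% serum; Probe or stimulus: Alexa488-fibronectin, 24 nM final in well; Doses: single compound dose, delivered by pin transfer; Incubation: 1 h adhesion, overnight exposure; Measured by: fluorescence 485/525 nm; Read-out: fibronectin deposition inhibition.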
PAX8 inh HTS – lowers PAX8-driven luciferase in RMG-I cells. RMG-I TPO-luciferase reporter, SteadyGlo, 24 h. inhibition, % at 12.6 µM. 360,000 tested, 1.2% active. AID 652154;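 active means mean replicate inhibition at least 60% with every replicate also reaching 60%; inconclusive means only one of the two criteria is met; inactive means mean below 60% and not all replicates reaching 60%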;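 further: luciferase light reporting Pax8 driven TPO promoter activity; plate controls were median of neutral control wells for no effect and mitoxantrone controls for full effect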
EBV LMP1 NFkB – reduces LMP1-driven NF-kappaB luciferase signal | LMP1-induced NF-kappaB luciferase reporter cells, luminescence | inhibition, % at 12.5 µM | 350,000 tested, 0.69% active | AID 504558; in the data active means inhibition above about 41%; inconclusive means no clear call, values can overlap the other calls;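 further: 0% = neutral control wells and 100% = reference inhibitor control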
EWS-Fli block – blocks EWS/Fli oncoprotein-driven transcription. AID 651661. inhibition, % at 12.6 µM. A673 NR0B1-luciferase reporter, viability-normalised. 350,000 tested, 0.67% active;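 active means mean inhibition of at least 50% after viability correction, with every replicate also passing that limit; inconclusive means mean reaches 50% but only one of two replicates passes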;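 further: firefly luciferase signal divided by Alamar Blue viability fluorescence both relative to DMSO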
aSyn 5UTR inh – MLPCN primary screen, SNCA 5' untranslated region; alpha-synuclein 5'UTR reporter, inhibitor activity; inhibition, % (tested at 7.5 µM); AID 1813; 300,000 tested, 0.82% active; in the data active means inhibition above about 60%; inconclusive means no clear call, values can overlap the other calls;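 further: H4 neuroglioblastoma cells stably carrying SNCA 5'UTR luciferase fusion; 0% = DMSO wells and 100% = positive control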
Shn3 inh set2 – inhibitors of Schnurri-3 3'UTR reporter in osteoblasts; Clone20 osteoblast Shn3 3'UTR firefly luciferase, 24 h; inhibition, % at 12.5 µM; 360,000 tested, 0.52% active; AID 588674;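 active means mean inhibition of at least 75% with every replicate also reaching 75%; inconclusive means mean inhibition at least 75% but some replicate below; inactive means mean inhibition below 75%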;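 further: 0% = median of neutral control wells and 100% = pilot-screen positive control compound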
* hit, by the source's call; ! = not confirmed by another sample.

C=CCn1c(O)c(N=NC(=S)Nc2cccc(C)c2)c2ccccc21 was read as FN deposit inh 14.0, PAX8 inh HTS -0.5, EBV LMP1 NFkB inconclusive, EWS-Fli block 7.8, aSyn 5UTR inh 93.6* and Shn3 inh set2 72.9.
Screening CN(c1ccccc1)S(=O)(=O)c1ccc(NC(=O)c2ccccc2)cc1 returned FN deposit inh 3.1, PAX8 inh HTS -17.9, EBV LMP1 NFkB -1.3, aSyn 5UTR inh -31.6 and Shn3 inh set2 -5.0.
C[C@@H]1CN([C@H](C)CO)S(=O)(=O)c2ccc(C#Cc3ccccn3)cc2O[C@@H]1CN(C)C(=O)C1CC1 was read as FN deposit inh -3.6 and EWS-Fli block 4.1.
CCc1cc(C(=O)Nc2nc(-c3ccccn3)cs2)sc1C was read as FN deposit inh 9.5, PAX8 inh HTS 16.1, EBV LMP1 NFkB 29.3, EWS-Fli block 9.3 and Shn3 inh set2 62.7.
`COc1ccc(NC(=O)Nc2cccc3c2O[C@H](CN(C)S(=O)(=O)c2cn(C)cn2)[C@@H](C)CN([C@@H](C)CO)C3=O)cc1` gave EWS-Fli block -1.1.
Screening C[C@@H]1CN([C@H](C)CO)C(=O)c2cc(NS(=O)(=O)c3cccs3)ccc2O[C@@H](C)CCCCO[C@H]1CN(C)Cc1ccc(C(=O)O)cc1 returned PAX8 inh HTS -36.4 and EWS-Fli block 21.9.
Screening COc1ccccc1CC(=O)NC1CCN(Cc2ccccc2)CC1 returned FN deposit inh 1.4, PAX8 inh HTS 2.7, EBV LMP1 NFkB -3.8, EWS-Fli block 11.2, aSyn 5UTR inh -9.7 and Shn3 inh set2 -18.0.
Screening C[C@@H]1CCCCO[C@@H](CN(C)Cc2ccc3c(c2)OCO3)[C@@H](C)CN([C@@H](C)CO)C(=O)c2cc(NS(=O)(=O)c3ccc(Cl)cc3)ccc2O1 returned FN deposit inh -3.7, PAX8 inh HTS 51.1 and EWS-Fli block 69.4*!.
For COc1ccc(CN(C(=O)CSc2nnc(-c3ccc(F)cc3)o2)c2ccc(F)cc2)cc1 the results were EBV LMP1 NFkB 1.5, EWS-Fli block 5.9, aSyn 5UTR inh 10.4 and Shn3 inh set2 88.2*.
Screening O=C(NCC1CCOCC1)c1ccc(OC2CCN(Cc3ccccn3)CC2)cc1 returned FN deposit inh 0.9, PAX8 inh HTS 8.2, EBV LMP1 NFkB 57.6*, EWS-Fli block -0.3, aSyn 5UTR inh -0.6 and Shn3 inh set2 5.9.
Screening COc1cc(/C=N/NC(=O)C23CC4CC(CC(C4)C2)C3)cc(Br)c1O returned FN deposit inh 2.3, PAX8 inh HTS 66.9*, EBV LMP1 NFkB -6.7, EWS-Fli block 2.7, aSyn 5UTR inh 24.7 and Shn3 inh set2 11.2.
For COc1cc(/C=C/[N+](=O)[O-])ccc1OCc1cccc(C(=O)O)c1 the results were aSyn 5UTR inh 96.8*.
For C=C1CCC(O)C2(C)CCC3C(C)C(=O)OC3C12O (stereo unspecified) the results were FN deposit inh 1.3, PAX8 inh HTS -0.4, EBV LMP1 NFkB -2.3, EWS-Fli block 3.7, aSyn 5UTR inh 10.5 and Shn3 inh set2 -21.3.
`COc1ccc(-c2sc3cc(OC)c(OC)cc3c2C#CCCO)cc1` gave FN deposit inh -11.9, PAX8 inh HTS 9.5, EBV LMP1 NFkB -9.5, EWS-Fli block -1.5 and Shn3 inh set2 22.2.
Cc1ccc(C)c(CSc2nc3[nH]ncc3c(=O)[nH]2)c1 was read as FN deposit inh 3.2, PAX8 inh HTS 10.9, EBV LMP1 NFkB 17.2, EWS-Fli block 57.5*, aSyn 5UTR inh 23.7 and Shn3 inh set2 -37.2.
Screening O=C1C=C(c2ccccc2)C[C@H](c2cccs2)[C@H]1n1nnc([N+](=O)[O-])n1 returned FN deposit inh -9.1, PAX8 inh HTS 76.0*, EBV LMP1 NFkB -91.2, aSyn 5UTR inh 88.3* and Shn3 inh set2 34.8.
`CCOC(=O)c1c(C)[nH]c(C(=O)OCC(=O)Nc2cc(Cl)ccc2OC)c1C` gave EBV LMP1 NFkB -0.9, aSyn 5UTR inh -5.6 and Shn3 inh set2 20.8.
